Screens (PubChem)
mHtt clearance – compounds clearing mutant huntingtin protein. inhibition, % at 1.5 µM. 47,000 tested, 0.42% active. HeLa Exon1htt(103Q)mCFP, aggregate imaging; zero = plate's median compound well;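 active = inhibition of aggregate fluorescence above about 70%, also judged a hit by eye on the cell image, limit read from the data, passing the limit was not always enough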;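 also: cells exposed to compound for three days before fixation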
MMP13 inh – inhibitors of human MMP13; AID 570; MMP-13 fTHP FRET cleavage, Mca fluorescence; 65,000 tested, 0.07% active; inhibition, % at 4 µM;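 active = inhibition above the mean of compound-free control plate wells plus 3 SD, cut at about 14% in these data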
AP complement – alternative pathway complement inhibition, orthogonal assay. Human serum alternative complement pathway, LPS-coated ELISA, C3 deposition; tested in compound mixtures. inhibition, % at 5 µM. 62,000 tested, 0.08% active;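 active = inhibition above 30% in each of the two pooled mixtures holding the compound, so the lower value exceeds 30%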
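Test system: human serum alternative complement pathway, C3 deposition on LPS-coated wells; also added: Plate-bound LPS; doses: 5 µM per compound in ten-compound mixtures; schedule: 1 h at 37 °C; detection: Anti-C3 ELISA, OD 450 nm; evaluation: percent inhibition of C3 deposition onto LPS; repeats: two pool placements per compound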
JNK3 inh – JNK3 (human) kinase inhibition. P53779. purified JNK3 kinase activity, HTS. inhibition, % at 8 µM. 60,000 tested, 0.61% active. AID 746; in the data active = inhibition above about 17%
Target sequence (P53779 whole entry, looked up): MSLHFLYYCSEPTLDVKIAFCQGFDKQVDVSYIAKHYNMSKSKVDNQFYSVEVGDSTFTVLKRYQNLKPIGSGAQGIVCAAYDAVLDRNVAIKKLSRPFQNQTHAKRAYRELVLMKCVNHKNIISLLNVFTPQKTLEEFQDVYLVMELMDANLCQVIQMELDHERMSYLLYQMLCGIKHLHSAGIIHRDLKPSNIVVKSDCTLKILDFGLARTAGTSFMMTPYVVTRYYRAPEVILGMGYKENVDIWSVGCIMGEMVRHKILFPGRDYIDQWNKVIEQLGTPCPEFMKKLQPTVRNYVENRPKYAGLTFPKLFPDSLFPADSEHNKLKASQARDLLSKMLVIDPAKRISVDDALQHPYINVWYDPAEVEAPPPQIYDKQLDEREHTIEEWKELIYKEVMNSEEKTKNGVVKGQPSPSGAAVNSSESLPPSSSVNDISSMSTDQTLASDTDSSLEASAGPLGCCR
Large screens that a line does not name were inactive. This is a sample that favours compounds with a hit; in the whole collection about 0.68% have one here.

O=C(OCn1nnc2ccccc2c1=O)c1cccnc1Cl	none (no result: MMP13 inh, AP complement, JNK3 inh)
CCCCNc1c(C(=O)OCC)c(=O)[nH]c2ccccc12	none (no result: mHtt clearance)
CS(=O)(=O)N1CCN(c2ccccc2NC(=O)CSc2ccc(Cl)cc2)CC1	JNK3 inh 21
O=C(NCCc1ccccc1)c1cnn2c(C(F)F)cc(C3CC3)nc12	none (no result: mHtt clearance)
CCc1nc(N2CCCCC2C)c2oc3ccccc3c2n1 (centres undefined)	none
O=C(CCn1cnc2ccccc2c1=O)Nc1ccc2c(c1)OCCO2	none
Cn1c2c(c(=O)n(C)c1=O)C(c1cc3c(cc1Br)OCO3)CC(=O)N2 (centres undefined)	AP complement 32 (no result: mHtt clearance)
O=c1cc(-c2ccccc2)[nH]n1-c1nc2ccccc2s1	none (no result: mHtt clearance)
COc1ccc(C(=O)n2nc(-c3ccco3)nc2SC)cc1OC	AP complement 102 (no result: mHtt clearance)
CS(=O)(=O)N1CCc2cc(-c3csc(NC(=O)Cc4ccccc4)n3)ccc21	none (no result: MMP13 inh, AP complement, JNK3 inh)
N#CC1=C2Sc3ccccc3N2CCCC1=O	none (no result: mHtt clearance)
CCC1(C)Cc2c(sc3nc4n(c(=O)c23)CCS4)CO1 (centres undefined)	none (no result: mHtt clearance, AP complement)
Cc1nn(-c2ccccc2)c2c1C(c1ccncc1)C(C#N)=C(N)O2 (centres undefined)	none
O=C(NCCO)c1ccc(-c2nnc(N3CCOCC3)c3ccccc23)cc1	none
CCOc1ccc(-c2nc(N)ncc2-c2ccccc2)c(O)c1	JNK3 inh 51 (no result: mHtt clearance)
O=C1C2C(C(=O)N1c1ccncc1)C1C=CC2C12CC2 (centres undefined)	none
C=CCc1ccccc1OCC(O)CN1CCN(Cc2ccc3c(c2)OCO3)CC1 (centres undefined)	none
O=C(NCc1cccnc1)c1ccc(COc2ccccc2Br)o1	none (no result: mHtt clearance)
COc1cc(CN/C(C)=C(\C#N)C(N)=O)cc(OC)c1OC	JNK3 inh 63 (no result: mHtt clearance)
O=c1cc(-c2ccccc2)[nH]c2nc3ccccc3n12	JNK3 inh 19 (no result: mHtt clearance)
CN(C)C=Nc1nonc1-c1ncn[nH]1	none
N#Cc1nc(COc2cccc(Cl)c2)oc1NCc1ccncc1	none
CCOC(=O)c1c(-c2ccccc2)[nH]c2ccc(O)cc12	JNK3 inh 42
CCOC(=O)c1[nH]c2ccc(F)cc2c1NC(=O)CN1CCc2cc(OC)c(OC)cc2C1	AP complement 35
CCCCC(=O)Nc1ncc(Br)s1	JNK3 inh 28
COc1ccc(OC)c(NC(=O)CSC2=C(C#N)C(c3ccco3)C3=C(CCCC3=O)N2)c1 (centres undefined)	none (no result: mHtt clearance, AP complement)
COc1ccc(N(C(=O)Cc2cccs2)C(C(=O)NC2CCCCC2)c2cccn2C)cc1OC (centres undefined)	mHtt clearance 94 (no result: MMP13 inh, AP complement, JNK3 inh)
COc1ccc(CCNC(=O)CSc2nc(N)c3c(C)c(C)oc3n2)cc1OC	none
CCc1ccccc1NC(=O)CSC1=C(C#N)C(c2ccc3c(c2)OCO3)C2=C(CCCC2=O)N1 (centres undefined)	mHtt clearance 73
Cc1ccc(NC(=O)NC2CCN(S(=O)(=O)c3ccc(F)cc3)CC2)cc1	none (no result: MMP13 inh, AP complement, JNK3 inh)
CN(C(=O)c1ccc(C#N)cc1)c1nnc(-c2ccccn2)s1	mHtt clearance 80 (no result: MMP13 inh, AP complement, JNK3 inh)
COC(=O)c1ccccc1NC(=O)c1cnn2c(C(F)F)cc(C3CC3)nc12	mHtt clearance 76
COc1ccc(C(c2nnnn2C2CCCC2)N2CCc3ccccc3C2)cc1OC (centres undefined)	none (no result: mHtt clearance)
O=C(CCn1cnc2ccccc2c1=O)Nc1ccc(S(=O)(=O)N2CCCCC2)cc1	JNK3 inh 20
CCC(=O)NC(Nc1ncc(C)s1)(C(=O)OC)C(F)(F)F (centres undefined)	mHtt clearance 70 (no result: MMP13 inh, AP complement, JNK3 inh)
CN(C)CCNC(=O)c1cc2ccccc2oc1=O	mHtt clearance 74
CC(C)OCCCn1c(=NC(=O)c2ccncc2)c(C#N)cc2c(=O)n3ccccc3nc21	AP complement 38 (no result: mHtt clearance)
COC(=O)c1[nH]c2ccc(Cl)cc2c1NC(=O)CN1CCc2cc(OC)c(OC)cc2C1	none (no result: mHtt clearance)
CS(=O)(=O)N1CCc2cc(C(=O)OCC(=O)c3ccccc3)ccc21	MMP13 inh 15 (no result: mHtt clearance, JNK3 inh)
O=C1c2ccccc2NC(c2ccco2)N1O (centres undefined)	none
COc1ccccc1-c1cc(C(=O)NCCc2ccccc2)no1	mHtt clearance 79 (no result: MMP13 inh, AP complement, JNK3 inh)
CCCn1c2c(c(O)c(C(=O)NCCCN(CC)CC)c1=O)CCCC2	mHtt clearance 74 (no result: MMP13 inh, AP complement, JNK3 inh)
O=C(c1cccc2c1-c1ccccc1/C2=N/O)N1CCCCC1	JNK3 inh 26 (no result: mHtt clearance)
CCc1cc(=O)oc2cc(C)cc(OC(=O)c3ccco3)c12	JNK3 inh 20
Cn1cccc1Cc1nnc(SCC(=O)Nc2nccs2)n1CCc1ccccc1	none (no result: mHtt clearance)
Cc1ccc(NC(=O)CCn2cnc3ccccc3c2=O)cc1Cl	none (no result: mHtt clearance)
O=C(Nc1ccc2c(c1)OCO2)c1ccccc1SCC(=O)N1CCCC1	none (no result: mHtt clearance)
O=C1C2=C(Nc3ccccc3SC2c2ccco2)c2ccccc21 (centres undefined)	mHtt clearance 74
Cc1ccc(S(=O)(=O)N(CC(=O)NCCC2=CCCCC2)Cc2ccccc2)cc1	none (no result: MMP13 inh, AP complement, JNK3 inh)
O=c1c2c([nH]c3ccc(Br)cc13)CCCC2	none (no result: mHtt clearance)
O=C(Nc1cccnc1)c1ccc(COc2ccccc2Br)o1	JNK3 inh 21
CCOc1ccc(C2CC(=O)NC3=C2C(=O)CCC3)cc1 (centres undefined)	JNK3 inh 45
O=C(CCn1cnc2ccccc2c1=O)Nc1ccc(S(=O)(=O)N2CCCC2)cc1	JNK3 inh 27
COc1ccc(C2/C(=C(/O)c3ccccc3)C(=O)C(=O)N2CC(C)O)c(OC)c1 (centres undefined)	none (no result: mHtt clearance)
NC(=O)c1cc(Br)cc2c3c([nH]c12)CCCC3	JNK3 inh 55 (no result: mHtt clearance)
Cc1nn(C)cc1CNC(=O)c1cnn2c(C(F)F)cc(C3CC3)nc12	JNK3 inh 33
COC(=O)C1=C(C)NC(=O)CC1c1cc2c(cc1Br)OCO2 (centres undefined)	none (no result: mHtt clearance)
COC1=CC(=O)OC12CCCCC2	mHtt clearance 70
COc1ccccc1C1NC(=O)NC(C)=C1C(C)=O (centres undefined)	mHtt clearance 71
Nc1nc(SCC(=O)N2CCCc3ccccc32)[nH]c(=O)c1-c1ccccc1	mHtt clearance 70
COC(=O)c1c(C#N)c(N)nc2c1CCCC2	JNK3 inh 19 (no result: mHtt clearance)
N#Cc1c(NC(=O)CSc2nnc(-c3ccccc3O)n2-c2ccccc2)sc2c1CCCC2	none
CCn1c(SCC(=O)Nc2ccc(Cl)cc2)nnc1C1CC1	JNK3 inh 22 (no result: mHtt clearance)
CCC1(C)Cc2c(sc3nc(NC)n(C)c(=O)c23)CO1 (centres undefined)	AP complement 35 (no result: mHtt clearance)
C=C(C)COc1ccc(-c2nc(N)ncc2Oc2ccccc2OCC)c(O)c1	none (no result: mHtt clearance)
CN(C)C=Nc1c(Br)cc(Br)c2nonc12	mHtt clearance 91
COc1ccc(OC)c(C(c2nnnn2C2CCCC2)N2CCc3ccccc3C2)c1 (centres undefined)	mHtt clearance 73
Cc1nn(C)c(C)c1S(=O)(=O)N1CCC(C(=O)NC2CCCCCC2)CC1	none (no result: mHtt clearance)
Cc1cc(C)nc(NS(=O)(=O)c2ccc(NC(=S)NC(=O)C3CCCC3)cc2)n1	none (no result: MMP13 inh, AP complement, JNK3 inh)
COc1cc(-n2nc(C)c3c2OC(N)=C(C#N)C3c2ccccc2)c(Cl)c(Br)c1O (centres undefined)	MMP13 inh 16
CCCCN(C)Cc1c(O)ccc2c(-c3ccccc3)cc(=O)oc12	none
O=C(CN(Cc1ccccc1)S(=O)(=O)c1ccc(F)cc1)NCCC1=CCCCC1	mHtt clearance 76 (no result: MMP13 inh, AP complement, JNK3 inh)
